Values after ≈ are worked out from the molar mass of the structure shown. Active and inactive are the calls of the source. The rule behind the calls is not given here.
Columns and labels:
[1] = test system: Mycobacterium tuberculosis; test: Antitubercular activity against Mycobacterium tuberculosis H37Rv ATCC 27294 assessed as growth inhibition after 28 days by agar dilution method; type: functional; conditions: H37Rv ATCC 27294, 672 h
Method in brief: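 Agar dilution in Middlebrook 7H11 with 10 % OADC, duplicate plates; compounds dissolved in DMSO and diluted twofold to give ten serial dilutions. Inoculum grown on 7H11/OADC slants, adjusted to 1 mg/mL wet weight in 0.05 % Tween 80 saline, diluted 10−2 (~10^7 cfu/mL); 5 μL spotted. Incubated at 37 °C, read at 28 days; MIC = lowest concentration completely inhibiting growth.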

C6 = test: Cytotoxicity against rat C6 cells assessed as cell viability at 0.0000001 to 1 mM after 16 hrs by MTT assay; type: functional
Method in brief: (§1)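 Cells seeded and incubated overnight at 37 °C in a CO2 incubator, then exposed to 1 mM, 100 μM, 100 nM and 100 pM (final) for 16 h at 37 °C, 5 % CO2. Medium removed, MTT (1 mg/mL in medium) added for 5 h, formazan dissolved in DMSO, absorbance read at 570 nm. Viability relative to 0.1 % DMSO solvent control (100 %). Triplicates, means.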

SUP-T1 = test: Cytotoxicity against human SupT1 cells assessed as cell viability at 0.0000001 to 1 mM after 16 hrs by MTT assay; type: functional; method in brief: as §1
CHO = test: Cytotoxicity against CHO cells assessed as cell viability at 0.0000001 to 1 mM after 16 hrs by MTT assay; type: cell-based, Cricetulus griseus; conditions: chinese hamster; method in brief: as §1
COLO 205 = test: Cytotoxicity against human COLO205 cells assessed as cell viability at 0.0000001 to 1 mM after 16 hrs by MTT assay; type: functional, cell-based; method in brief: as §1

Structure (SMILES)	MIC [1] [µg/mL]	Activity (C6)	Activity (SUP-T1)	Activity (CHO)	Activity (COLO 205)
NC(=O)c1cnccn1 [PYRAZINAMIDE]	50.8 (≈ 412 µM)				
COC(=O)/C(=C/c1ccc(Br)cc1)CN1C(=O)C(=O)c2cc(Br)ccc21	12.5 (≈ 26.1 µM)	Active	Active	Toxic	Active
CO[C@H]1/C=C/O[C@@]2(C)Oc3c(C)c(O)c4c(O)c(c(/C=N/N5CCN(C)CC5)c(O)c4c3C2=O)NC(=O)/C(C)=C\C=C\[C@H](C)[C@H](O)[C@@H](C)[C@@H](O)[C@@H](C)[C@H](OC(C)=O)[C@@H]1C [RIFAMPIN]	0.1 (≈ 0.122 µM)				
CC[C@@H](CO)NCCN[C@@H](CC)CO [ETHAMBUTOL]	7.64 (≈ 37.4 µM)				
COC(=O)/C(=C/c1ccc([N+](=O)[O-])cc1)CN1C(=O)C(=O)c2cc(Cl)ccc21	1.56 (≈ 3.89 µM)	Active	Active	Toxic	Active
COC(=O)/C(=C/c1ccc(Br)cc1)CN1C(=O)C(=O)c2ccccc21	25 (≈ 62.5 µM)	Active	Active	Toxic	Active
COC(=O)/C(=C/c1ccccc1)CN1C(=O)C(=O)c2cc(Cl)ccc21	12.5 (≈ 35.1 µM)	Active	Active	Toxic	Active
COC(=O)/C(=C/c1ccc(Br)cc1)CN1C(=O)C(=O)c2cc(Cl)ccc21	6.25 (≈ 14.4 µM)	Active	Active	Toxic	Active
COC(=O)/C(=C/c1ccc([N+](=O)[O-])cc1)CN1C(=O)C(=O)c2cc(Br)ccc21	1.56 (≈ 3.5 µM)	<20%	<20%	Non-toxic	Active
NNC(=O)c1ccncc1 [ISONIAZID]	0.36 (≈ 2.63 µM)				
COC(=O)/C(=C/c1ccc(Br)cc1)CN1C(=O)C(=O)c2cc(F)ccc21	6.25 (≈ 14.9 µM)	Active	Active	Toxic	Active
COC(=O)/C(=C/c1ccc([N+](=O)[O-])cc1)CN1C(=O)C(=O)c2cc(F)ccc21	1.56 (≈ 4.06 µM)	Active	Active	Toxic	Active
COC(=O)/C(=C/c1ccc([N+](=O)[O-])cc1)CN1C(=O)C(=O)c2ccccc21	6.25 (≈ 17.1 µM)	Active	Active	Toxic	Active
COC(=O)/C(=C/c1ccccc1)CN1C(=O)C(=O)c2cc(F)ccc21	12.5 (≈ 36.8 µM)	Active	Active	Toxic	Active
COC(=O)/C(=C/c1ccccc1)CN1C(=O)C(=O)c2cc(Br)ccc21	12.5 (≈ 31.2 µM)	Active	Active	Toxic	Active
COC(=O)/C(=C/c1ccccc1)CN1C(=O)C(=O)c2ccccc21	25 (≈ 77.8 µM)	Active	Active	Toxic	Active

Source: ChEMBL document CHEMBL2429831, “Synthesis, antitubercular and anticancer activity of new Baylis-Hillman adduct-derived N-cinnamyl-substituted isatin derivatives” (Med Chem Res, 2013)
